Test results: ChEMBL document CHEMBL1671691 (Antimicrob Agents Chemother, 2010)
The source made the active and inactive calls. The calls are words filed in the database; no cut-off is given here.

Tests used:
Influenza A virus [1] = test: Antiviral activity against adamantane-resistant zanamivir-,oseltamivir-susceptible Influenza A virus (A/pdm/Mexico/4604/2009(H1N1)) harboring M2 V28I, S31N mutant infected in MDCK cells assessed as determination of viral titer in cell culture at 128 uM after 24 hrs by immunofluorescence assay; format: functional, organism-based; conditions: Influenza A virus (A/Mexico/4604/2009(H1N1))
Method in brief: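 MDCK cells (ATCC or Mill Hill) infected with 2009 pandemic H1N1 at MOI ~0.01, 1 h adsorption at 4°C, washed. DMEM with 2 μg/ml TPCK-trypsin plus drug for 24 h at 37°C. Supernatants titrated on MDCK cells by focus formation: methanol/acetic acid fixation, anti-nucleoprotein MAbs, FITC secondary, foci counted. Titre as log10 FFU per 100 μl; detection limit <10 FFU; quadruplicate wells.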

Influenza B virus = test: microbe, parasite or virus in culture; conditions: B/New York/22/2008, MDCK, 72 h
Influenza A virus [2] = test: Antiviral activity against adamantane-, zanamivir-susceptible oseltamivir-resistant Influenza A virus (A/Washington/10/2008(H1N1)) harboring M2 S31N mutant infected in MDCK cells assessed as inhibition of viral replication after 3 days by microscopic analysis using crystal violet stain; format: functional, organism-based
Method in brief: (§1)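 Confluent MDCK-ATCC monolayers infected with virus diluted to give 15–45 plaques/well. Adsorption 1 h at 37°C without drug, then washed. Overlaid with 0.8% agarose in MEM containing drug plus TPCK-trypsin: 3 μg/ml for seasonal viruses, 2 μg/ml for 2009 A(H1N1). Incubated 3 days at 37°C, 5% CO2. Ethanol-fixed, crystal violet-stained, plaques counted. EC50 by curve fit; duplicates on three occasions, mean ± SD.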

Influenza A virus [3] = test: Antiviral activity against adamantane-, zanamivir-susceptible oseltamivir-resistant Influenza A virus (A/North Carolina/02/ 2009(H1N1)) harboring M2 S31N mutant infected in MDCK cells assessed as inhibition of viral replication after 3 days by microscopic analysis using crystal violet stain; format: functional, organism-based; method in brief: as §1

NC(=O)c1nc(F)cnc1O [FAVIPIRAVIR]
Activity (Influenza A virus [1]): Active
EC50 (Influenza B virus): 5.3 µM
EC50 (Influenza A virus [2]): 3.25 µM
EC50 (Influenza A virus [3]): 5.03 µM
